Legend:
[1] = Relaxation of KCl-induced contraction in guinea pig terminal ilea assessed as reduction of contraction force at 100 uM; type: functional, Cavia porcellus; design: scale not given: the % may be the effect or the level left
In short: (§1)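 Precontracted with 60 mM KCl at a resting tension of 4.9 mN. After a 45 min control period, compound (1–100 µM) was added cumulatively to steady state. Isometric force was recorded as % decrease; IC₅₀ from 4–6 experiments, mean ± SEM.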

[2] = Spasmolytic activity in guinea pig terminal ilea; type: functional, Cavia porcellus; in short: as §1
[3] = Spasmolytic activity in guinea pig terminal ilea relative to resveratrol; type: functional, Cavia porcellus
In short: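 Ileal IC₅₀ was measured as for the KCl-precontracted (60 mM) guinea pig terminal ileum with cumulative dosing up to 100 µM. It is expressed as a potency index relative to resveratrol.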

[4] = Toxicity in guinea pig vascular smooth muscle; type: tissue-based, Cavia porcellus, Muscle tissue
In short: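 Guinea pig aortic rings in oxygenated Krebs–Henseleit at 35 °C, contracted with 90 mM KCl. Compound was added cumulatively up to 100 µM, and relaxation of isometric contraction force was recorded.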

[5] = Toxicity in guinea pig heart muscle; type: tissue-based, Cavia porcellus, Muscle tissue
In short: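 Guinea pig heart muscle in oxygenated Krebs–Henseleit at 35 °C. Isometric contraction force was measured in electrically stimulated papillary muscles (Purkinje fibres removed, diameter <0.87 mm). Chronotropic effect was measured as spontaneous activity of isolated right atria. Compounds were added cumulatively. Paired Student's t-test.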

[6] = Relaxation of KCl-induced contraction in guinea pig terminal ilea assessed as reduction of contraction force at 30 uM; type: functional, Cavia porcellus; design: scale not given: the % may be the effect or the level left; in short: as §1

| Compound | Activity [1] [%] | IC50 [2] [µM] | Activity [3] | Activity [4] | Activity [5] | Activity [6] [%] |
| --- | --- | --- | --- | --- | --- | --- |
| O=C(Nc1cc(F)cc(F)c1)c1ccc(F)cc1 | 1.66 | 8.5 | 2.82 | Non-toxic | Non-toxic | – |
| O=C(Nc1ccc(F)cc1F)c1cc(F)cc(F)c1 | 51.13 | > 100 | >0.24 | Non-toxic | Non-toxic | – |
| COc1cc(NC(=O)c2ccc(OC(F)(F)F)cc2)cc(OC)c1 | 11.99 | 7.5 | 3.2 | Non-toxic | Non-toxic | – |
| CSc1ccc(NC(=O)c2cc(F)cc(F)c2)cc1 | – | 3.25 | 7.39 | Non-toxic | Non-toxic | 2.8 |
| CN(C)c1ccc(NC(=O)c2cc(F)cc(F)c2)cc1 | 23.93 | 30 | 0.8 | Non-toxic | Non-toxic | – |
| O=C(Nc1ccc(F)cc1)c1cc(F)cc(F)c1 | 30.55 | 21 | 1.14 | Non-toxic | Non-toxic | – |
| O=C(Nc1c(F)cc(F)cc1F)c1cc([N+](=O)[O-])cc([N+](=O)[O-])c1 | 25.66 | 32.5 | 0.74 | Non-toxic | Non-toxic | – |
| O=C(Nc1c(F)cc(F)cc1F)c1cc(F)cc(F)c1 | 9 | 26 | 0.92 | Non-toxic | Non-toxic | – |
| Oc1ccc(/C=C/c2cc(O)cc(O)c2)cc1 [RESVERATROL] | – | 24 | 1 | – | – | – |
| O=C(Nc1c(F)cc(F)cc1F)c1ccc(F)cc1 | 28.35 | 42 | 0.57 | Non-toxic | Non-toxic | – |
| COc1cc(NC(=O)c2cc(F)cc(F)c2)cc(OC)c1OC | 22.87 | 27.5 | 0.87 | Non-toxic | Non-toxic | – |

From ChEMBL document CHEMBL1150382, “Benzanilides with spasmolytic activity: chemistry, pharmacology, and SAR” (Bioorg Med Chem, 2008)
